This note sets out measurements from ChEMBL document CHEMBL3425404, “Structure-activity relationship in a purine-scaffold compound series with selectivity for the endoplasmic reticulum Hsp90 paralog Grp94” (J Med Chem, 2015).

Molecules are shown by their SMILES. Calls of active or inactive are those of the source. The calls are words filed in the database; no cut-off is given here. A value given as a limit tells only on which side of the number the result lay.

Series [1] in a line: Cytotoxicity against human SKBR3 cells assessed as cell viability at 100 uM after 72 hrs by CellTiter-Glo assay. It counts as cell-based. The note with it: sk-br-3, 72 h. The gist of the method:
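SKBr3 cells were grown in McCoy's 5A with 10% FBS and Pen/Strep at 37 °C. They were exposed 72 h to vehicle or compound in quadruplicate wells. Viability was read by CellTiter-Glo luminescence (ATP content), with mean ± error, n = 4.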

The target in series [2] is T1, Heat shock protein HSP90 (Homo sapiens) (UniProt P07900+P08238). Briefly: Inhibition of HSP90 in human SKBR3 cells assessed as induction of HSP70 activity at 100 uM after 24 hrs by Western blot analysis. It counts as cell-based. The conditions noted are these: SK-BR-3. The method, boiled down: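 SKBr3 cells (McCoy's 5A, 10% FBS, 1% Pen/Strep, 37 °C, CO2) treated 24 h with DMSO vehicle or compound. Cells lysed in RIPA with protease inhibitors; protein measured by BCA. Lysate (5−50 μg) run on SDS−PAGE, blotted to nitrocellulose, probed for Hsp70 (1:2500) and β-actin. HRP secondary, ECL detection, densitometry; triplicate experiments.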
For orientation: A western blot detects proteins with antibodies after separation by electrophoresis.

Series [3] is described as follows: Binding affinity to full length yeast His-tagged Hsp90 (1 to 709) overexpressed in Escherichia coli BL21 Star (DE3) by tryptophan fluorescence assay. Also noted: species or system Saccharomyces cerevisiae.
Series [4] concerns the target Endoplasmin (Canis lupus familiaris, UniProt P41148). Briefly: Binding affinity to canine full-length His-tagged GRP94 (28 to 754 residues lacking 287 to 327 residues) expressed in Escherichia coli by tryptophan fluorescence assay.
Series [5] can be described thus: Oral bioavailability in B6D2F1 mouse at 10 mg/kg by LC-MS/MS analysis. The note with it: in vivo. It counts as ADME, organism-based. The gist of the method:
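Male B6D2F1 mice (n = 2 per time point, 20 total) got a single 10 mg/kg iv or oral dose in 30% captisol, 5 mM citrate pH 4.2. Plasma levels at sacrifice times were measured by LC−MS/MS, converted to molar assuming 1 g = 1 mL, and plotted versus time. Oral F was derived.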

Series [6] has as its target Endoplasmin (Homo sapiens) (UniProt P14625). Briefly: Inhibition of Grp94 in human SKBR3 cells overexpressing HER2 assessed as degradation of HER2 at 1 to 25 uM after 24 hrs by Western blot analysis. It counts as cell-based. The note with it: SK-BR-3. The method, boiled down: (§1)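 SKBr3 cells were treated 24 h with DMSO vehicle or compound, then lysed in RIPA with protease inhibitors. Lysate (5−50 μg) was run on SDS−PAGE and immunoblotted for HER2 or Hsp70, with β-actin as loading control. Detection was by HRP secondary and ECL, with densitometry. Blots are representative of triplicate experiments.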

Series [7] is filed under the species Homo sapiens. Briefly: Selectivity ratio of IC50 for recombinant Trap1 (unknown origin) to IC50 for recombinant Grp94 (unknown origin).
Series [8] can be described thus: Ratio of drug level in tumor to plasma in nu/nu athymic mouse xenografted with human MDA-MB-468 cells at 75 mg/kg, ip measured at 24 hrs by LC-MS/MS analysis. Also on record: dose 75 mg/kg, route intraperitoneal. It counts as ADME, organism-based. The method, boiled down: (§2)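 Mice bearing subcutaneous MDA-MB-468 breast tumors (1 × 10^7 cells in right flank) got a single 75 mg/kg ip dose, n = 4 per time point. They were sacrificed at 2 and 24 h. Drug in tumor, tissues and plasma was quantified by LC−MS/MS, and tumor-to-tissue or tumor-to-plasma ratios were computed. Mean ± error.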
In general terms: Xenograft models place foreign cells or tissue in a host animal.

A short description of series [9]: Drug uptake in tumor of nu/nu athymic mouse xenografted with human MDA-MB-468 cells at 75 mg/kg, ip measured at 2 hrs by LC-MS/MS analysis. It counts as ADME, organism-based. Also noted: dose 75 mg/kg, route intraperitoneal. The conditions noted are these: read-out: Drug uptake. The gist of the method:
as §2

Series [10] concerns Nucleic Acid. Briefly: Ratio of drug level in tumor to heart in nu/nu athymic mouse xenografted with human MDA-MB-468 cells at 75 mg/kg, ip measured at 24 hrs by LC-MS/MS analysis. It counts as ADME, organism-based. Also noted: dose 75 mg/kg, route intraperitoneal. The note with it: in vivo. The gist of the method: as §2
The subject of series [11] is Mus musculus. Briefly: Acute toxicity in nu/nu athymic mouse xenografted with human MDA-MB-468 cells at 150 mg/kg, ip. It counts as organism-based. Also noted: dose 150 mg/kg, route intraperitoneal. The note with it: in vivo. The method, boiled down: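 MDA-MB-468 cells (1 × 10^7) were implanted sc in the right flank and allowed to grow. Tumour-bearing mice (n = 4) received 75 or 150 mg/kg ip and were followed for acute toxicity. Augmentin was given in the drinking water during therapy.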

Series [12] has as its target Endoplasmin (Mus musculus) (UniProt P08113). Nature of the series: Inhibition of Grp94 in mouse RAW264.7 cells assessed as inhibition of CpG-induced TNFalpha production after 18 hrs by ELISA. It counts as cell-based. (An ELISA detects its analyte on a solid surface through an enzyme-linked reagent.)
Series [13] deals with RAW264.7. Nature of the series: Inhibition of HSP90 in mouse RAW264.7 cells assessed as inhibition of LPS-induced TNFalpha production at 2 to 16 uM after 18 hrs by ELISA. It counts as cell-based.
Series [14] in a line: Plasma concentration in nu/nu athymic mouse xenografted with human MDA-MB-468 cells at 75 mg/kg, ip measured at 2 hrs by LC-MS/MS analysis. It counts as ADME, organism-based. Also noted: dose 75 mg/kg, route intraperitoneal. The method, boiled down: as §2
Series [15] is filed under the species Homo sapiens. Nature of the series: Selectivity ratio of IC50 for recombinant Hsp90beta (unknown origin) to IC50 for recombinant Grp94 (unknown origin).
Series [16] addresses Endoplasmin (Homo sapiens) (UniProt P14625). Briefly: Inhibition of Grp94 in HEK293T cells assessed as downregulation of TLR9 protein expression in post ER compartment after 24 hrs by confocal microscopic analysis. It counts as cell-based. The conditions noted are these: HEK-293T. The gist of the method:
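HEK293T cells were transfected with HA-tagged human TLR9 and split onto chamber slides 24 h later. They were then treated 24 h at varying concentrations. Cells were fixed in 4% paraformaldehyde, permeabilized with Triton X-100 and blocked in 3% BSA. They were stained with anti-HA then Cy3 secondary, with DAPI. Imaging was by confocal microscopy, and fluorescence intensity was normalized to cell number.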

For series [17], the target named is T1, Heat shock protein HSP90 (Homo sapiens). Nature of the series: Inhibition of HSP90 in human SKBR3 cells assessed as induction of HSP70 activity at 1 to 25 uM after 24 hrs by Western blot analysis. It counts as cell-based. The note with it: SK-BR-3. The method, boiled down: as §1
In series [18] the target is Endoplasmin (Mus musculus) (UniProt P08113). Nature of the series: Inhibition of Grp94 in mouse differentiated C2C12 cells assessed as inhibition of IGF-2 secretion after 24 hrs by ELISA. It counts as cell-based. The gist of the method:
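C2C12 mouse myoblasts were shifted to differentiation medium (DMEM, 2% horse serum) and treated 24 h with compounds. Medium was captured overnight at 4 °C on anti-IGF-II ELISA plates and detected with biotinylated antibody, HRP-streptavidin and TMB. A450 was read, and IGF-II was quantified against a recombinant IGF-II standard curve.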

Endoplasmin (Mus musculus), sequence (P08113 whole entry): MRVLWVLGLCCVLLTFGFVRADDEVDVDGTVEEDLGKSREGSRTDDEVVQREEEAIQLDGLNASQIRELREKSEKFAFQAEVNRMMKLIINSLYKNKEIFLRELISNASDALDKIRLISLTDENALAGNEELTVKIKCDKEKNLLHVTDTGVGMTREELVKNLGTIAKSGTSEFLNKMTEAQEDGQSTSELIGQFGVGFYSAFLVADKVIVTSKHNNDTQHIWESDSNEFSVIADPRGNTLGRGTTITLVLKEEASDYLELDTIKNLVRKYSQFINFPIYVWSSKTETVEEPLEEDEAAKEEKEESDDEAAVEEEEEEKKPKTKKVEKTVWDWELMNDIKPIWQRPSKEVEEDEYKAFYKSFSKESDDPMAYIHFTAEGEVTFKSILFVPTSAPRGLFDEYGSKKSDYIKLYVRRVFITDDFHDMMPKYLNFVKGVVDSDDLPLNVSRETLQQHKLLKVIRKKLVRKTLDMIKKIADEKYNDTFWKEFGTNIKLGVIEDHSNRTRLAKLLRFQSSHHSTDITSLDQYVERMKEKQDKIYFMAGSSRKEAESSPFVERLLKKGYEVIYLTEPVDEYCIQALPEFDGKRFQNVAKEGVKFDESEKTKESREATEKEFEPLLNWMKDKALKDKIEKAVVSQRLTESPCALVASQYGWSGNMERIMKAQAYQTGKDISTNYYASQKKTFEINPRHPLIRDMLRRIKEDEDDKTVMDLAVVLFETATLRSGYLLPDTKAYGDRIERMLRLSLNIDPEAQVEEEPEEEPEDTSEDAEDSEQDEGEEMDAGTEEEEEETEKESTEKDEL
Endoplasmin (Homo sapiens), sequence (P14625 whole entry): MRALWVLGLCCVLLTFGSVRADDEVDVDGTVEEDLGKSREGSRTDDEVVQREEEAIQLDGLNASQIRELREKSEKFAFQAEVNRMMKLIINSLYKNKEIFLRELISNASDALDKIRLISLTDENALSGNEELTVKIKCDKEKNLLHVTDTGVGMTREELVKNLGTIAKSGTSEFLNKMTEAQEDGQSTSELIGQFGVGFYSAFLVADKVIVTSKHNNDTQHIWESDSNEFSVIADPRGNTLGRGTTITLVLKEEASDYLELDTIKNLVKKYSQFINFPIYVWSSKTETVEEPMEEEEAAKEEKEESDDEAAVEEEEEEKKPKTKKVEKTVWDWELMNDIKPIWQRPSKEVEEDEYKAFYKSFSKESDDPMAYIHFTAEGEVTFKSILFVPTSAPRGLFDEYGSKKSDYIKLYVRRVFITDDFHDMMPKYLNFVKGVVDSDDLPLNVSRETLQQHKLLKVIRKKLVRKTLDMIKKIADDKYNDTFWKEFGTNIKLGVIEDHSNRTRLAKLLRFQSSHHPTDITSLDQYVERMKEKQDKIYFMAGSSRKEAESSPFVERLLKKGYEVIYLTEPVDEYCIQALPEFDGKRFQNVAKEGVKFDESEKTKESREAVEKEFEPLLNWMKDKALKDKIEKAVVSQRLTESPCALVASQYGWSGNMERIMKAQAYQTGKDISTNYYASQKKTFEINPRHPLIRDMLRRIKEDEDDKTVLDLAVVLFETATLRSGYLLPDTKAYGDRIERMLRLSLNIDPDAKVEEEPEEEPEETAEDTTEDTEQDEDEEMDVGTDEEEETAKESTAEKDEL
Endoplasmin, sequence (P41148 22-804 limits assumed): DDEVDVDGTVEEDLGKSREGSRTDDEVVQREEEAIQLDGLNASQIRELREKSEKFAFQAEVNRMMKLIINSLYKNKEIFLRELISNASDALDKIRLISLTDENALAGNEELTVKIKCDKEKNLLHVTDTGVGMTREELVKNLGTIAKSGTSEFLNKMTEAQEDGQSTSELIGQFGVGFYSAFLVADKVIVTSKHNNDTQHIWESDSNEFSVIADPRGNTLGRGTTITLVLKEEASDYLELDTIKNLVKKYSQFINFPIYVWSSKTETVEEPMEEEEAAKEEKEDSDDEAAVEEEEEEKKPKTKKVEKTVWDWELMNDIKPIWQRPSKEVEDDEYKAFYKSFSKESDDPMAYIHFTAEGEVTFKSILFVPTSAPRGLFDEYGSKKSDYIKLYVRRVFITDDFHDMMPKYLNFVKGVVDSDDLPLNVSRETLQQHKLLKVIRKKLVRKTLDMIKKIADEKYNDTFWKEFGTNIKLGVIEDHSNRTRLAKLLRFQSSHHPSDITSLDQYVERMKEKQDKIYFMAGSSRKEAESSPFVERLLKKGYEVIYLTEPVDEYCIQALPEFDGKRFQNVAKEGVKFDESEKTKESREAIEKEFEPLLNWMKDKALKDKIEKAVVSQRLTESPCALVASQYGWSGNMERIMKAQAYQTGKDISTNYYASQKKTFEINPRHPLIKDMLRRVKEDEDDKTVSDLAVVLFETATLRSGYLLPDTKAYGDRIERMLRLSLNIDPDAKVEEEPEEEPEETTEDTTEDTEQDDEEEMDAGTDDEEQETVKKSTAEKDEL

Take `COC(=O)c1c(O)cc(O)c(Cl)c1CCc1nccn1Cc1ccccc1`: the Activity result in [1] was “Toxic”. For the same compound, in [2], the inhibition entry was “Active”.
As a reminder, the Kd is the concentration at which binding is half-saturated. In the case of `COC(=O)c1c(O)cc(O)c(Cl)c1CCC(=O)NC1=CC(=O)C(OC)=CC1=O`, the values for the Kd in series [3] and in series [4] were 870 nM and 520 nM, respectively.
Broadly, the bioavailability is dose-corrected exposure relative to a reference, in per cent. Broadly, the Kp is the ratio of the level in a tissue or fluid to that in plasma or blood. In the case of `CC(C)NCCCn1c(Sc2cc(Cl)cc(Cl)c2)nc2c(N)ncnc21`, the bioavailability in series [5] worked out at 80%. For the same compound, the inhibition entry in [6] is “Active”. The Ratio IC50 in [7] is 33; in series [15] it was over 100. In addition, in series [8], the Kp at 24 h was 200. The concentration at 2 h in series [9] worked out at 850 µM; in series [14], 100 µM. Further, in series [10], the Ratio is 100. Also, the Activity result in series [11] was “Non-toxic”. Further, the inhibition entry in series [12], in series [16] and in series [18] was “Dose-dependent effect” each time. In addition, the inhibition result in series [13] and in series [17] was “inactive” in each case.
